Assay outcomes as filed in PubChem BioAssay.
KCNK3 inh: human KCNK3 channel inhibition, primary screen; CHO-KCNK3 thallium flux, FluxOR fluorescence; hits give low values; B-score at 10 µM; hit rate 0.84% among 340,000;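 active means B-score under library mean minus 4 SD, starting fluorescence ratio at most library mean plus 5 SD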;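 further: more negative B-score means stronger inhibition of thallium flux through KCNK3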
hERG rescue: compounds protecting human hERG from proarrhythmic drug block. Q12809. CHO-hERG, FluxOR thallium flux, dofetilide IC70 present. activation (rescue from dofetilide block), less the hit threshold, % at 10 µM. hit rate 0.51% among 310,000;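 active means activation above the mean of controls blocked by dofetilide plus 5 SD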;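 further: thallium influx through hERG after potassium depolarization seen as dye fluorescence rise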
KCNK9 block: inhibitors of human KCNK9 two-pore domain potassium channel | Q9NPC2 | HEK293 KCNK9, FluxOR thallium flux fluorescence; hits give low values | B-score at 10 µM | hit rate 1.2% among 310,000 | AID 488922;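 active means ratio B-score over 3 SD below the library mean, with starting fluorescence within 5 SD of its mean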;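 further: negative B-score means less thallium flux so channel inhibition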
KCNQ1 inh: inhibitors of human KCNQ1 potassium channel; P51787; CHO-K1 KCNQ1, FluxOR thallium flux fluorescence; hits give high values; B-score at 10 µM; hit rate 1.3% among 310,000; AID 2642;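 active means compounds whose thallium flux B-score, printed positive for inhibition, exceeds three library SD while starting fluorescence stays within three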;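 further: channel opened by potassium depolarization with thallium stimulus after 20 min compound exposure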
KCNQ1 pot: human KCNQ1 channel potentiation or activation; P51787; CHO-K1 KCNQ1, thallium flux FluxOR fluorescence; hits give high values; B-score at 10 µM; hit rate 0.35% among 310,000; AID 2648;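 active means fluorescence ratio B-score, a plate-corrected score, at least three library SD, with initial intensity B-score within 5 SD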
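Assay system: CHO-K1 cells stably expressing KCNQ1; Medium: assay buffer with matched DMSO; Also added: K+/Tl+ depolarizing stimulus; Dosing: single dose; Timing: dye 90 min, compound 20 min, room temperature; Measured by: kinetic FluxOR thallium fluorescence, 10-s 1-Hz baseline, 110-s post-stimulus read; Read-out: peak-minus-minimum fluorescence over initial fluorescence, negative-control normalized, B-scored.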
KCNK9 inh conf: confirmation of human KCNK9 potassium channel inhibitors; inhibition, % at 10 µM; hit rate 43% among 4,900; HEK293 KCNK9 cells, FluxOR thallium flux fluorescence; shares compounds with KCNK9 block;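 active means thallium signal inhibited by more than 5 SD of the compound-free buffer control wells, on both duplicate plates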;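 further: 0% = assay buffer control wells without compound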
Kir2-1 spec: selectivity of KCNK9 modulators against mouse Kir2.1. shares compounds with KCNK9 block. Kir2.1 cells, FluxOR thallium flux fluorescence. inhibition, % at 10 µM. hit rate 4% among 4,900. AID 492993;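 active means thallium signal drop more than 5 SD beyond the mean of the no-compound control wells, seen in both duplicate plates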;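 further: signal is fluorescence rise after thallium addition divided by baseline fluorescence; plate controls were assay buffer only for no effect and full block by chlorpromazine control for full effect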
Target sequence (P35561 whole entry, looked up): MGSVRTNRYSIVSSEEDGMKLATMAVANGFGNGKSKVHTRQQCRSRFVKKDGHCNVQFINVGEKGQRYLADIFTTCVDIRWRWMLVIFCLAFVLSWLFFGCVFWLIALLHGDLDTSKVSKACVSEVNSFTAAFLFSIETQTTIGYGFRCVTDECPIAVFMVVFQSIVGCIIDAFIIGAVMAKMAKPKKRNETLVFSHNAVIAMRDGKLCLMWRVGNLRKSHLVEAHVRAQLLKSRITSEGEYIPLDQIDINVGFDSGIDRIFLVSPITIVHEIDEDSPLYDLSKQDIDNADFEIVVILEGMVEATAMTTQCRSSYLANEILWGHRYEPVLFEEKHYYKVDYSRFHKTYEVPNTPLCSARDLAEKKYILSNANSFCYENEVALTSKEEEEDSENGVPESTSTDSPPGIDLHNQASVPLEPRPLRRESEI
KCNK9 uninduced: second check of KCNK9 modulator effects in non-induced HEK293 cells; FluxOR thallium flux; hit rate 40% among 4,900; shares compounds with KCNK9 block; inhibition, % at 10 µM;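 active means thallium signal drop beyond 5 SD of the untreated control mean, on both duplicate plates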;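 further: plate controls were buffer only IC0 wells for no effect and SID17386958 at its maximal inhibitory level for full effect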
* marks the source's active call; other numbers are inactive results; i = inactive; . = no result shown. Most compounds without a hit are left out; they make up all but 3.1% or so of the library.

SMILES	KCNK3 inh	hERG rescue	KCNK9 block	KCNQ1 inh	KCNQ1 pot	KCNK9 inh conf	Kir2-1 spec	KCNK9 uninduced
CC(C)Cn1c(/C=N/Nc2nc3ccccc3[nH]2)nc2ccccc21	i	-4	i	11*	i	27%*	i	i
COC(=O)CCC(C)C1CCC2C3CCC4CC(O)CCC4(C)C3CC(O)C12C (centres undefined)	i	.	.	.	.	.	.	.
O=C(OCC(=O)N1CCCCCC1)c1ccc(Cl)c(S(=O)(=O)N2CCCC2)c1	i	-4	i	i	i	i	i	i
CN(C)S(=O)(=O)c1ccc(N2CCCC2)c(C(=O)NCC2COc3ccccc3O2)c1 (centres undefined)	i	-16	i	i	i	i	i	i
Clc1ccc(N=c2ssnc2Cl)cc1	i	-18	i	i	i	.	.	.
COc1cc(CNC2CCCCCCC2)c(Br)cc1OCCO	i	-5	i	i	i	.	.	.
COc1cc(/C=C2\C(=N)N3N=C(S(C)(=O)=O)SC3=NC2=O)cc(OC)c1OCCOc1ccccc1C	i	-31	i	i	i	i	i	i
COc1ccc(OC)c(NC(=O)NNS(=O)(=O)c2ccc(C)cc2C)c1	i	-8	i	i	i	.	.	.
CCCN(C(=O)c1c(CC)noc1C)c1c(N)n(Cc2ccccc2)c(=O)[nH]c1=O	i	-12	i	i	i	.	.	.
Cc1ccc(/C=N/N2CCN(C3c4ccccc4-c4ccccc43)CC2)s1	i	-5	i	i	i	i	i	i
CCOc1cc(/C=N/O)ccc1OS(=O)(=O)c1ccc(C)cc1	i	-5	i	i	i	.	.	.
CCc1nc(SCC(=O)NNC(=O)c2ccc(OC)cc2)c2ccccc2n1	i	-1	i	i	i	.	.	.
CC(C)c1ccc(OCC(=O)NN2C(=O)c3ccccc3C2=O)c(Br)c1	i	2	i	i	i	.	.	.
Fc1ccccc1N1CCN(C2CCCN(Cc3cccc(C(F)(F)F)c3)C2)CC1 (centres undefined)	i	-13	i	i	i	i	i	i
CC1CCCCN1CC(O)COCc1ccc(Cl)cc1 (centres undefined)	i	-1	i	i	i	.	.	.
CC1CC(C)CN(S(=O)(=O)c2ccc(Oc3ccc([N+](=O)[O-])cc3)cc2)C1 (centres undefined)	i	-9	i	i	i	i	i	i
O=C(Nc1nncs1)C1COc2ccccc2O1 (centres undefined)	i	-7	i	i	i	.	.	.
CN(C)CC/C=C1\c2cc(F)ccc2CSc2ccccc21	i	-6	i	i	i	.	.	.
Cc1nc(=S)c2ccccc2[nH]1	i	-4	i	i	i	.	.	.
O=C(O)c1ccc(N2C(=O)CC(N3C(=O)/C(=C/c4ccc(Cl)cc4)SC3=S)C2=O)cc1 (centres undefined)	i	-9	i	i	i	i	i	i
Cc1sc2nc[nH]c(=O)c2c1-c1ccc(F)cc1	i	-3	i	i	i	.	.	.
CCn1ncc(/C=N\NC(=O)c2ccc3c(c2)c(C)c(C)n3Cc2ccccc2)c1C	i	0	-18*	i	i	60%*	i	30%*
CCOc1ccc(NC(=O)C(C)C(Cc2ccc(C)cc2)C(=O)O)cc1 (centres undefined)	i	-6	i	i	i	.	.	.
CCN(CC(=O)NCc1cccs1)C(=O)c1ccc(N(C)S(=O)(=O)c2ccc(C)cc2)cc1	i	.	.	.	.	.	.	.
Cc1[nH]n(C2=NCCS2)c(=O)c1N=Nc1ccccc1	i	-16	-12*	i	i	i	i	32%*
SMILES	KCNK3 inh	hERG rescue	KCNK9 block	KCNQ1 inh	KCNQ1 pot	KCNK9 inh conf	Kir2-1 spec	KCNK9 uninduced
N#Cc1c(NC(=O)CSc2n[nH]c(N)n2)oc(-c2ccccc2)c1-c1ccccc1	i	-5	i	i	i	.	.	.
O=C(COC(=O)c1ccc(O)cc1O)NC1CC1	i	.	.	.	.	.	.	.
Cn1ccnc1SCC(=O)Nc1cccc2ccccc12	i	-4	i	i	i	.	.	.
Cc1nc2c(ccc3nc(NC(=O)C(c4ccccc4)c4ccccc4)sc32)s1	i	-23	-9.8*	i	i	i	i	i
Cc1ccccc1-n1nnnc1SCC(=O)NC1CC1	i	.	.	.	.	.	.	.
COc1ccc2c(c1)c(CC(=O)Nc1cc(C)ccc1C)c(C)n2C(=O)c1ccc(Cl)cc1	i	-12	i	i	i	.	.	.
COc1cc(-c2c(C#N)c(N)nc(SCc3ccncc3)c2C#N)cc(OC)c1OC	i	-16	-10*	i	i	i	i	27%*
COc1ccc(-n2c(CCc3ccccc3)nnc2SCC(=O)NCc2ccccc2)cc1	i	-16	i	i	i	i	i	i
Cc1ccc(S(=O)(=O)NC(=NCc2ccccc2)c2ccc(F)cc2)cc1	i	-3	i	i	i	.	.	.
Cc1ccc(NS(=O)(=O)c2cc(C(=O)N3CCc4ccccc4C3)ccc2Cl)cc1	i	-4	-12*	i	i	i	i	26%*
CC1=C(C(=O)OCc2ccccc2)C(c2cccc3ccccc23)NC(=O)N1CCCC(=O)O (centres undefined)	i	.	.	.	.	.	.	.
CCOC(=O)C1CCN(CCCSc2ccc(C)cc2)CC1	i	-6	i	i	i	i	i	i
O=C(NC(=S)NCCO)c1sc2ccccc2c1Cl	i	-7	i	i	i	.	.	.
CCc1ccccc1NC(=O)C1C(c2ccccc2)C1(Cl)Cl (centres undefined)	i	-9	i	i	i	.	.	.
CCCN1CCN(C(=S)Nc2sc(CC)cc2C(=O)OC)CC1	i	-13	i	i	i	i	i	i
O=C(NCc1ccco1)c1cc(NS(=O)(=O)c2cccc([N+](=O)[O-])c2)ccc1O	i	-11	i	i	i	i	i	i
CCn1cc(/C=N/NC(=O)c2ccc3c(c2)OCO3)c(C)n1	i	-5	i	i	i	.	.	.
CCCCCCCCCC[N+](C)(C)CC/C=C1/c2ccccc2Sc2ccc(Cl)cc21	i	-14	-13*	i	i	58%*	50%*	i
